Data as given in publication PMC2864154 (Biochemical pharmacology, 2010).
Like-named read-outs stand apart in the source and are kept apart here.

Tests used:
[1] = molecular target: P2Y1 receptor (Mus musculus, UniProt P49650); assay: Competition binding against [125I]MRS2500 in MIN6 cell membranes
[2] = molecular target: mouse P2Y1 receptor (Mus musculus, UniProt P49650); assay: Saturation binding of [125I]MRS2500 in MIN6 cell membranes; settings: n=3
How it was run: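 Membranes came from MIN6 cells at 80% confluence: homogenized, cleared at 100 × g for 5 min, Polytron-homogenized in 50 mM Tris-HCl pH 7.4, and pelleted at 20,000 × g for 20 min at 4°C. They were incubated with 0.2–7.2 nM [125I]MRS2500 in 50 mM Tris, MgCl2, pH 7.4, for 60 min at 4°C. Nonspecific binding used 10 μM unlabelled ligand. Bound ligand was collected on GF/B filters; Bmax was expressed per mg protein (BCA) and KD from saturation/Scatchard analysis; n=3.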

[3] = tested on: MIN6 cells; assay: Insulin secretion assay; assay type: cell-based, mouse; settings: for EC50: read-out: EC50 insulin secretion, 1 h, n=3
How it was run: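 Cells were seeded at 40,000/well and cultured 48 h in DMEM at 37°C, then preincubated 1 h in KRBB with 3.3 mM glucose and 0.3% albumin. Secretion was stimulated 1 h at 37°C in KRBB with 16.7 mM glucose (or a glucose series) ± agonist, with or without P2Y1/P2Y13 antagonists (30 μM) or a P2Y6 antagonist (10 μM). Insulin was measured by ELISA against a mouse insulin standard; n=3.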

[4] = tested on: MIN6 cells; assay: TNF-α induced apoptosis, HO342/PI nuclei staining, fluorescence microscopy; assay type: cell-based, mouse; settings: TNF-α 50 ng/ml; for nuclei/cells double stained with HO342 and PI: agonist 10 μM where present
How it was run: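 MIN6 cells were grown 48 h on coverslips, then moved to DMEM with 5% FBS. Cells were pretreated 30 min with 10 μM agonist, which stayed present, then given TNF-α 50 ng/ml (16 h per methods; legend gives staining after 24 h); PBS alone was the negative control. Staining used PI 10 μg/ml plus HO342 20 μg/ml for 10 min, viewed by fluorescence microscopy at 365 nm excitation. Condensed or fragmented blue, pink or red nuclei were scored apoptotic.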

[5] = tested on: MIN6 cells; assay: TNF-α induced apoptosis, PI flow cytometry; assay type: cell-based, mouse; settings: TNF-α 50 ng/ml, 24 h; for cell death (sub-G1 peak): agonist pretreatment where present
How it was run: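 Cells were grown in 6-well plates, pretreated with agonist (10 μM, 30 min, kept present), and exposed to TNF-α 50 ng/ml. At 24 h after induction, cells were trypsinized, stained with PI (10 μg/ml) for 30 min, and analyzed by flow cytometry. Cell death was scored as the percentage of cells with sub-G1 DNA content.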

[6] = tested on: P2Y4; settings: read-out: EC50 PLC activation; P2Y4, transfected astrocytoma cells; cited from earlier work
[7] = tested on: P2Y6; settings: read-out: EC50 PLC activation; P2Y6, transfected astrocytoma cells; cited from earlier work
[8] = tested on: P2Y2; settings: read-out: EC50 PLC activation; P2Y2, transfected astrocytoma cells; cited from earlier work
[9] = tested on: MIN6 cells; assay: Inositol phosphate; assay type: cell-based, mouse; settings: read-out: EC50 accumulation of intracellular IP3; 30 min at 37°C, 20 mM lithium chloride, n=3
How it was run: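 MIN6 cells were grown to 80% confluence with myo-[3H]-inositol (2 μCi/ml) for 48 h. They were then exposed to P2Y ligand or buffer with 20 mM LiCl for 30 min at 37°C. The reaction was stopped with cold 20 mM formic acid, and supernatants were neutralized with NH4OH. Samples went through AG1-X8 anion exchange, with total IP3 eluted by 1 M ammonium formate/0.1 M formic acid and counted by scintillation; n=3.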

[10] = against [125I]MRS2500, MIN6 cell membranes, mean ± s.e.m. of three experiments

Chain of P2Y1 receptor (P49650 whole entry): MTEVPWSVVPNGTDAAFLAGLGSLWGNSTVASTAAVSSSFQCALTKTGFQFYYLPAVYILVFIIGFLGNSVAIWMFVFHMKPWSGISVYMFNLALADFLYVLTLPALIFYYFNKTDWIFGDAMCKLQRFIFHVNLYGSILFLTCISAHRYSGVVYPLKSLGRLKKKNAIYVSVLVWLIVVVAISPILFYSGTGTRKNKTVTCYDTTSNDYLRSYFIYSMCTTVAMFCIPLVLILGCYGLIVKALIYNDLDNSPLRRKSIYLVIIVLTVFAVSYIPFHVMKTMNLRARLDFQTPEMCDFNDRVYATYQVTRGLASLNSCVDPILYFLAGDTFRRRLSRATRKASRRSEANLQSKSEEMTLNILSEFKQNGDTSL
Chain of mouse P2Y1 receptor (P49650 whole entry): as above

CNc1nc(I)nc2c1ncn2[C@H]1C[C@H](OP(=O)(O)O)[C@]2(COP(=O)(O)O)C[C@H]12 [MRS2500, 2-iodo-N^6-methyl-(N)-methanocarba-2′-deoxyadenosine-3′,5′-bisphosphate]
Ki [1, 10]: 2.92 ± 0.21 nM

CNc1nc(I)nc2c1ncn2[C@H]1C[C@H](OP(=O)(O)O)[C@]2(COP(=O)(O)O)C[C@H]12 [[^125I]MRS2500]
Bmax [2]: 307±22 fmol receptor per mg protein
Kd ([2]; saturation binding, 60 min at 4° C): 4.74 ± 0.47 nM

CNc1nc(Cl)nc2c1ncn2[C@H]1C[C@H](OP(=O)(O)O)[C@]2(COP(=O)(O)O)C[C@H]12 [MRS2279, 2-chloro-N^6-methyl-(N)-methanocarba-2′-deoxyadenosine-3′,5′-bisphosphate]
Ki [1, 10]: 6.86 ± 0.12 nM

S=C=Nc1cccc(NC(=S)NCCCCNC(=S)Nc2cccc(N=C=S)c2)c1 [MRS2578]
effect of antagonist on insulin secretion induced by Up3U ([3]; antagonist 10 μM, Up3U 10 μM): significantly blocked

CNc1ncnc2c1ncn2[C@H]1C[C@H](OP(=O)(O)O)[C@@H](COP(=O)(O)O)O1 [MRS2179, N^6-methyl-2′-deoxyadenosine-3′,5′-bisphosphate]
Ki [1]: 49.8 ± 0.23 nM

Nc1ncnc2c1ncn2[C@@H]1O[C@H](COP(=O)(O)OP(=O)(O)O)[C@@H](O)[C@H]1O [ADP]
effect on insulin release ([3]; agonist 10 μM, 16.7 mM glucose): stimulated insulin release
concentration at which insulin secretion was maximal ([3]; concentration response studies, 16.7 mM glucose): 10 µM
Ki [1, 10]: 335 ± 3.9 nM

CSc1nc(N)c2ncn(C3CC(O)C4(COP(=O)(O)OP(=O)(O)O)CC34)c2n1 (stereo not drawn) [MRS2365, (N)-methanocarba-2′-deoxy-2-methylthio-adenosine-5′-diphosphate]
EC50 ([3]; 16.7 mM glucose): 25.8 ± 5.6 nM

TNF-α
nuclei/cells double stained with HO342 and PI [4]: 30-40%
cell death (sub-G1 peak) [5]: 54%

O=c1ccn([C@@H]2O[C@H](COP(=O)(O)OP(=O)(O)OP(=O)(O)OC[C@@H]3O[C@@H](n4ccc(=O)[nH]c4=O)C(O)[C@@H]3O)[C@H](O)C2O)c(=O)[nH]1 (stereo partly drawn) [Up3U, P^1,P^4-di(uridine 5′-)triphosphate]
EC50 [6]: 870 ± 110 nM
effect on insulin secretion at low glucose ([3]; 3.3 mM glucose, data not shown): did not show any significant effect
increase in insulin secretion compared with glucose alone ([3]; agonist 10 μM, 35 mM glucose): 2 fold
EC50 ([3]; 16.7 mM glucose): 30.7 ± 12.7 nM
EC50 [7]: 270 ± 70 nM
cells homogeneously stained only with HO342 ([4]; agonist 10 μM): more than 80%
cytoprotection against TNF-α induced apoptosis (microscopy) ([4]; agonist 10 μM pretreatment): significant cytoprotection
nuclei/cells double stained with HO342 and PI [4]: ~ 10%
EC50 [8]: 1310 ± 210 nM
reduction of cell death compared to TNF-α alone ([5]; agonist pretreatment): significant reduction in cell death
cell death (sub-G1 peak) [5]: 25%
EC50 [9]: 29 ± 7.3 nM
